This is an account of results in the M2OR odorant receptor database.

Molecules are shown by their SMILES.

This assay addresses T1, OR10J5 (Homo sapiens) (UniProt Q8NHC4).
T1 sequence (whole entry): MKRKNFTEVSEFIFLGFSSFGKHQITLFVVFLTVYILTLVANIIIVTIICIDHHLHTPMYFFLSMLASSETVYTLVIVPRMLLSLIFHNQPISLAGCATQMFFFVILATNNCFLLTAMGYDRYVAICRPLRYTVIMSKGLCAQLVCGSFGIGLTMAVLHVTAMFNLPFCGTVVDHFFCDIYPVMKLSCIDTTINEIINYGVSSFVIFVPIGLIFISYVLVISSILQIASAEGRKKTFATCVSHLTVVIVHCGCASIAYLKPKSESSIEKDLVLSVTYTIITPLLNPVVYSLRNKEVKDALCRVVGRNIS
The following applies: stereoisomer not certain. The essentials: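 Each receptor–molecule pair is labelled responsive or non-responsive (inactive) according to whether the original authors judged the measured signal statistically different from baseline. The data were taken from the main text and supplementary material of published papers and checked for typos and inconsistencies. Assay methods differed by source, with transient luciferase assays in mammalian cell lines being common.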
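Also: active if original authors judged signal statistically different from baseline.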

Regarding `C=CCOC(=O)CCCCCC`, the “odorant receptor agonist call” value is “inactive”.
